Assay outcomes from PubChem.
bCat nuc transl: modulators of beta-catenin nuclear translocation, primary screen, imaging, HeLa cells, immunofluorescence, high-content; 190,000 compounds, 0.3% hits; nuclear translocation activity, % at 5 µM; AID 1665, 2009;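 active = nuclear translocation activity above 50% at 5 µM, with a well cell count of 50 or more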;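 also: per-cell ratio of nuclear to cytoplasmic median beta-catenin stain intensity; plate controls were DMSO negative control for no effect and GSK-3 inhibitor IX positive control for full effect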
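System: HeLa cells, endogenous beta-catenin; compound dosing: 5 µM primary single dose, 0.1% DMSO, 0.02–20 µM confirmation series; incubation: 24 h compound exposure at 37°C, 5% CO2; signal: beta-catenin immunofluorescence imaging with DAPI; evaluation: % activation, nuclear-to-cytoplasmic median beta-catenin signal ratio per cell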
Dynein cargo inh: inhibitors of GR-EGFP nuclear translocation, primary screen, dynein cargo transport inhibitor project, imaging, high-content, 3617.4 mouse cells. test concentration mostly 20 µM; stimulated with dexamethasone, 1 µM; active compounds read low. z-score, hits read low. 220,000 compounds, 0.47% hits. AID 1381, 2008;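 active = plate z-score of nuclear minus cytoplasmic receptor signal below a set negative limit, without overly bright fluorescence or cell loss, cut at about -3.5 in these data, passing the limit was not always enough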;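 also: z-score of nuclear minus cytoplasmic ring GR-EGFP intensity difference per well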
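Buffer or medium: tet-free medium with charcoal-stripped serum / Also added: dexamethasone agonist, 1.0 µM final, for 30 min / Timing: induction 48 h, compound 1 h, agonist 30 min / Measured by: high-content fluorescence imaging after fixation / Read-out: nuclear-to-cytoplasmic GR-EGFP distribution per well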
Autophagy mod: autophagy modulators in MEF cells, primary screen, imaging, high-content, MEF GFP-LC3 | 190,000 compounds, 0.98% hits | MEF GFP-LC3 puncta imaging; test concentration mostly 10 µM | calls only at 10 µM (by protocol) | AID 463193, 2010;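 active = percentage of spot-positive cells more than 3 SD above its plate mean, without a fluorescence outlier flag or 80% toxicity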;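 also: spot-positive cell cutoff set from DMSO-treated cells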
Lmaj promast: Leishmania major promastigote growth inhibition, primary screen; inhibition, % at 10 µM; Leishmania major promastigotes, resazurin fluorescence viability; 200,000 compounds, 9% hits; in the data active = inhibition above about 50%;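 also: promastigotes grown with compound for 44 hours at 28 °C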
MT stabilizer: microtubule stabilizers in HeLa cells, primary screen, imaging, high-content imaging; HeLa tubulin immunostaining HCS, 24 h; share of cells brighter than vehicle mean+2SD; % tubulin-high responders, % at 10 µM; 200,000 compounds, 0.83% hits;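 active = plate Z-score above 3 for both tubulin-high and condensed-nucleus cell shares, with cell loss under 80%, at 10 µM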;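 also: anti alpha tubulin signal scored within the nucleus-defined area of each cell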
CHOP inhibitor: inhibitors of CHOP promoter induction, primary screen, cell-based, unfolded protein response, luciferase reporter. CHO-K1 CHOP-promoter luciferase, tunicamycin-induced, 15-18 h. inhibition, % at 10 µM. 220,000 compounds, 3.8% hits;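 active = compounds that reduced the stress-induced luciferase reporter signal by more than about 70% of percent inhibition, limit read from the data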;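 also: 0% = tunicamycin plus vehicle and 100% = wells without tunicamycin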
* hit, by the source's call; i = inactive; x = not tested or not shown; + = active, no number. Compounds with a hit are over-represented: about 12% of the library has one in this group of screens.

SMILES | bCat nuc transl | Dynein cargo inh | Autophagy mod | Lmaj promast | MT stabilizer | CHOP inhibitor
CN1CCN(Cc2nc3c(c(=O)[nH]c(=O)n3C)n2Cc2c(F)cccc2Cl)CC1 | -1 | x | x | x | x | x
CCCNS(=O)(=O)c1ccc(CCC(=O)Nc2cc(Cl)ccc2Oc2ccccc2)cc1 | 0 | x | i | 3 | 2 | 90*
COc1ccc(NC(=S)NCCN2CCOCC2)cc1 | 3 | 0.08 | i | -7 | 2 | -1
CCN(CC)c1ccc(/C=N/NC(=O)Cc2cccs2)c(O)c1 | 3 | -0.24 | i | 98* | 1 | 59
CC(=O)c1cnc2nc(C(F)(F)F)nn2c1C | -1 | -1.2 | i | 1 | 4 | -7
Cc1ccc(-n2c(Cn3cnc4ccccc43)nnc2SCC(=O)O)cc1 | -3 | -0.18 | i | 5 | 2 | 32
Cc1ccc(OCCOCCNC(C)C)c(Br)c1 | 0 | -1.1 | i | 90* | 1 | 8
CN(Cc1ccccc1)S(=O)(=O)c1ccc2[nH]cc(C(=O)NCC3CCCO3)c(=O)c2c1 (centres undefined) | 0 | -0.84 | i | 99* | 3 | -20
CC(C)(C)C(=O)OCCNc1nc(-c2ccccc2)nc2ccccc12 | -1 | -0.36 | i | 54* | 2 | 9
CCS(=O)(=O)N1Cc2ccccc2CC1C(=O)Nc1ccc(C)cc1 (centres undefined) | -2 | -0.62 | i | -2 | 2 | 1
Cc1ccc(S(=O)(=O)N(C)C)cc1NC(=O)CSc1ncc(C(F)(F)F)cc1Cl | -2 | 0.74 | i | 61* | 2 | 42
O=C(NCC1(N2CCOCC2)CCCCC1)c1ccc(Cl)c(S(=O)(=O)NCc2ccco2)c1 | 1 | -0.9 | i | 93* | 5 | 14
Cc1ccccc1Nc1c([N+](=O)[O-])ccc2c1=NC1(CCCCC1)N=2 | -3 | -0.82 | i | -1 | 4 | 76*
COc1cc(C2Nc3ccc4ncccc4c3C3=C2C(=O)CC(C)(C)C3)cc(OC)c1O (centres undefined) | -5 | 0.27 | i | 4 | 3 | -43
Cc1ccnc2nc(C(=O)Nc3ccc(S(=O)(=O)N4CCCC4)cc3)nn12 | 0 | 0.042 | x | x | x | 4
COc1ccc(-c2cc(C(F)(F)F)n3nc(C(=O)N4CCCCC4)cc3n2)cc1 | 0 | 3 | i | 23 | 6 | 58
Cc1sc2nc(CSCC(=O)N(CCC#N)c3ccccc3)[nH]c(=O)c2c1C | -2 | -0.68 | i | 0 | 2 | 0
O=C(NC1CCCCC1)c1ccc(S(=O)(=O)c2ccccc2)cc1 | 4 | -0.47 | i | 16 | 1 | -7
Clc1ccc(CN(CC2CCCO2)C(c2cccs2)c2nnnn2C2CCCC2)cc1 (centres undefined) | 1 | 0.059 | i | 55* | 2 | 15
CN(C)CCCNC(=O)C(=O)NCC1CCCO1 (centres undefined) | -1 | -0.48 | i | -10 | 2 | 0
Cc1ccc(-n2nnnc2SCc2nc3sc(C)c(C)c3c(=O)[nH]2)cc1 | 3 | -1 | + | 58* | 2 | 43
COc1ccc(C(=O)Nc2ccc(N3CCCCC3)cc2)cc1Br | -2 | 0.14 | i | 52* | 2 | 25
COc1cccc(C2CC(c3c(-c4ccccc4)c4cc(Cl)ccc4[nH]c3=O)=NN2S(C)(=O)=O)c1OC (centres undefined) | -5 | -0.98 | i | 100* | 3 | 54
CCCn1nnnc1NCc1ccccc1OCc1cccs1 | 1 | -0.97 | i | 7 | 3 | 19
COc1cccc(CNC(=O)CCC2CCCN(Cc3cc4ccccc4o3)C2)c1 (centres undefined) | 1 | -0.46 | i | 80* | 3 | -5
COc1ccc(-c2cc(C(F)F)n3ncc(C(=O)Nc4c(C)n(C)n(-c5ccccc5)c4=O)c3n2)cc1 | 0 | -0.71 | i | 0 | 3 | 37
CCOc1cc2c3c(c1)C1(C(=O)N3C(C)(C)CC2C)C(C#N)=C(N)N2C(=C1C#N)Nc1ccccc12 (centres undefined) | 5 | -0.11 | i | 66* | 2 | 25
Nc1nn(-c2ccccc2)c(N)c1N=Nc1ccccc1 | 89* | 1.5 | i | 10 | 22* | -15
